Experimental data as given in ChEMBL document CHEMBL4052804, “Design and synthesis of piperazine acetate podophyllotoxin ester derivatives targeting tubulin depolymerization as new anticancer agents” (Bioorg Med Chem Lett, 2017).
The source made the active and inactive calls. The rule behind the calls is not given here.

Legend:
[1] = test system: A549; assay: Cytotoxicity against human A549 cells after 24 hrs by MTT assay; assay type: functional, cell-based; details: A549, 24 h
Summary of the method: (§1)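 In vitro antiproliferative screen by MTT assay against human MCF-7 breast, HeLa cervical, A549 lung adenocarcinoma and HepG-2 hepatoma cells. Output is the IC50.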

[2] = test system: HeLa; assay: Cytotoxicity against human HeLa cells after 24 hrs by MTT assay; assay type: functional, cell-based; summary of the method: as §1
[3] = test system: MCF7; assay: Cytotoxicity against human MCF7 cells after 24 hrs by MTT assay; assay type: functional, cell-based; details: MCF7, 24 h; summary of the method: as §1
[4] = test system: HepG2; assay: Cytotoxicity against human HepG2 cells after 24 hrs by MTT assay; assay type: functional, cell-based; details: HepG2, 24 h; summary of the method: as §1
[5] = test system: L02; assay: Cytotoxicity against human L02 cells after 24 hrs by MTT assay; assay type: cell-based; details: L02, 24 h
Summary of the method: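 Normal human liver L02 cells were tested at multiple concentrations in an MTT assay. Output is the median cytotoxic concentration (CC50).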

[6] = species on record: Homo sapiens; assay: Induction of tubulin depolymerization in human MCF7 cells at 1 uM after 12 hrs by DAPI staining based confocal microscopic analysis; assay type: cell-based

| SMILES | IC50 [1] | IC50 [2] | IC50 [3] | IC50 [4] | IC50 [5] | Activity [6] |
| --- | --- | --- | --- | --- | --- | --- |
| COc1cc([C@@H]2c3cc4c(cc3[C@H](OC(=O)CN3CCN(C(c5ccccc5)c5ccccc5)CC3)[C@H]3COC(=O)[C@H]23)OCO4)cc(OC)c1OC | 12.3 µM | 23.2 µM | 16.5 µM | 16.4 µM | 65.8 µM |  |
| COc1cc([C@@H]2c3cc4c(cc3[C@@H](O[C@@H]3O[C@@H]5CO[C@@H](C)O[C@H]5[C@H](O)[C@H]3O)[C@H]3COC(=O)[C@H]23)OCO4)cc(OC)c1O [ETOPOSIDE] | 6.21 µM | 1.58 µM | 2.08 µM | 5.52 µM | 7.75 µM |  |
| COc1cc([C@@H]2c3cc4c(cc3[C@H](OC(=O)CN3CCN(c5ccc([N+](=O)[O-])cc5)CC3)[C@H]3COC(=O)[C@H]23)OCO4)cc(OC)c1OC | 8.15 µM | 11 µM | 9.6 µM | 6.87 µM | > 100 µM |  |
| COc1cc([C@@H]2c3cc4c(cc3[C@H](OC(=O)CN3CCN(c5cccc(Cl)c5Cl)CC3)[C@H]3COC(=O)[C@H]23)OCO4)cc(OC)c1OC | 7.51 µM | 7.83 µM | 3.02 µM | 6.15 µM | 97.8 µM |  |
| COc1cc([C@@H]2c3cc4c(cc3[C@H](OC(=O)CN3CCN(c5ccccc5)CC3)[C@H]3COC(=O)[C@H]23)OCO4)cc(OC)c1OC | 15.2 µM | 33 µM | 22 µM | 16.6 µM | 75.8 µM |  |
| COc1cc([C@@H]2c3cc4c(cc3[C@H](OC(=O)CN3CCN(c5ccccc5Cl)CC3)[C@H]3COC(=O)[C@H]23)OCO4)cc(OC)c1OC | 8.47 µM | 11.3 µM | 9.98 µM | 17.7 µM | > 100 µM |  |
| CC(=O)O[C@H]1C(=O)[C@@]2(C)[C@H]([C@H](OC(=O)c3ccccc3)[C@]3(O)C[C@H](OC(=O)[C@H](O)[C@@H](NC(=O)c4ccccc4)c4ccccc4)C(C)=C1C3(C)C)[C@]1(OC(C)=O)CO[C@@H]1C[C@@H]2O |  |  |  |  |  | inactive |
| COc1cc([C@@H]2c3cc4c(cc3[C@H](OC(=O)CN3CCN(c5cccc(C(F)(F)F)c5)CC3)[C@H]3COC(=O)[C@H]23)OCO4)cc(OC)c1OC | 10.8 µM | 6.82 µM | 7.19 µM | 9.61 µM | > 100 µM |  |
| COc1cc([C@@H]2c3cc4c(cc3[C@H](OC(=O)CN3CCN(c5ccc(C)cc5C)CC3)[C@H]3COC(=O)[C@H]23)OCO4)cc(OC)c1OC | 34.4 µM | 23.1 µM | > 50 µM | 45.8 µM | 93.9 µM |  |
| COc1cc([C@@H]2c3cc4c(cc3[C@H](OC(=O)CN3CCN(c5ccc(F)cc5)CC3)[C@H]3COC(=O)[C@H]23)OCO4)cc(OC)c1OC | 11.9 µM | 17.3 µM | 8.49 µM | 12.6 µM | > 100 µM |  |
| COc1cc2c(c(OC)c1OC)-c1ccc(OC)c(=O)cc1[C@@H](NC(C)=O)CC2 |  |  |  |  |  | Active |
| COc1cc([C@@H]2c3cc4c(cc3[C@H](OC(=O)CN3CCN(C(c5ccc(F)cc5)c5ccc(F)cc5)CC3)[C@H]3COC(=O)[C@H]23)OCO4)cc(OC)c1OC | 13.2 µM | 9.54 µM | 6.23 µM | 7.04 µM | > 100 µM |  |
| COc1cccc(N2CCN(CC(=O)O[C@H]3c4cc5c(cc4[C@@H](c4cc(OC)c(OC)c(OC)c4)[C@H]4C(=O)OC[C@@H]43)OCO5)CC2)c1 | 23.2 µM | 36.7 µM | 12.2 µM | 36.7 µM | > 100 µM |  |
| COc1ccc(N2CCN(CC(=O)O[C@H]3c4cc5c(cc4[C@@H](c4cc(OC)c(OC)c(OC)c4)[C@H]4C(=O)OC[C@@H]43)OCO5)CC2)cc1 | 16.4 µM | 31.6 µM | 13.5 µM | 25.9 µM | 87.9 µM |  |
| COc1cc([C@@H]2c3cc4c(cc3[C@H](OC(=O)CN3CCN(c5ccccc5F)CC3)[C@H]3COC(=O)[C@H]23)OCO4)cc(OC)c1OC | 9.8 µM | 18 µM | 11.7 µM | 15.4 µM | > 100 µM |  |
| COc1ccccc1N1CCN(CC(=O)O[C@H]2c3cc4c(cc3[C@@H](c3cc(OC)c(OC)c(OC)c3)[C@H]3C(=O)OC[C@@H]32)OCO4)CC1 | 28.6 µM | > 50 µM | 48.2 µM | 34.2 µM | 90.7 µM |  |
| COc1cc([C@@H]2c3cc4c(cc3[C@H](OC(=O)CN3CCN(c5cccc(Cl)c5)CC3)[C@H]3COC(=O)[C@H]23)OCO4)cc(OC)c1OC | 9.26 µM | 8.3 µM | 9.87 µM | 13.5 µM | 99.3 µM |  |
| COc1cc([C@@H]2c3cc4c(cc3[C@H](OC(=O)CN3CCN(C(c5ccccc5)c5ccc(Cl)cc5)CC3)[C@H]3COC(=O)[C@H]23)OCO4)cc(OC)c1OC (some centres not stated) | 14.2 µM | 12.2 µM | 7.75 µM | 10.9 µM | > 100 µM |  |
